Results taken from ChEMBL document CHEMBL1933017, “Synthesis and biological evaluation of some thiazolidinones as antimicrobial agents” (2012).
In brackets after ≈: the same amount, converted by molar mass.

Tests used:
Proteus vulgaris [1] = experiment: Antibacterial activity against Proteus vulgaris at 100 ug/disc after 24 hrs by disc diffusion method; format: functional; settings: read-out: DIZ
Method in brief: (§1)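 Paper disc diffusion on autoclaved Mueller-Hinton agar poured 5 mm deep. Agar was swab-inoculated with 10⁵ CFU/mL suspension (0.5 McFarland). Discs 6.25 mm across were soaked in compound solution in DMSO (3.12–100 µg/mL) and plates incubated 24 h at (37 ± 1) °C. Read-out was inhibition zone (mm). DMSO control disc; ciprofloxacin or ketoconazole reference, 100 µg/disc. Mean of three independent experiments.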

Shigella flexneri [2] = experiment: Antibacterial activity against Shigella flexneri at 100 ug/disc after 24 hrs by disc diffusion method; format: functional; settings: read-out: DIZ; method in brief: as §1
Staphylococcus aureus [3] = experiment: Antibacterial activity against Staphylococcus aureus after 24 hrs by agar streak dilution method; format: functional
Method in brief: (§2)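 MIC by agar streak dilution. Graded amounts of DMSO stock (100 μg/mL) were mixed into molten sterile nutrient agar and poured 4–5 mm deep. Serial concentrations spanned 3.12–100 µg/mL. Plates were inoculated with about 10⁵ CFU/mL of bacterial suspension and incubated at (37 ± 1) °C for 24 h. Each value is the mean of three independent experiments.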

Bacillus cereus [4] = experiment: Antibacterial activity against Bacillus cereus after 24 hrs by agar streak dilution method; format: functional; method in brief: as §2
Escherichia coli [5] = experiment: Antibacterial activity against Escherichia coli after 24 hrs by agar streak dilution method; format: functional; method in brief: as §2
Pseudomonas aeruginosa [6] = experiment: Antibacterial activity against Pseudomonas aeruginosa […] after 24 hrs by agar streak dilution method; format: functional
Klebsiella pneumoniae [7] = experiment: Antibacterial activity against Klebsiella pneumoniae […] after 24 hrs by agar streak dilution method; format: functional
Salmonella typhi [8] = experiment: Antibacterial activity against Salmonella Typhi after 24 hrs by agar streak dilution method; format: functional, Salmonella enterica subsp. enterica serovar Typhi; settings: Salmonella enterica
Method in brief: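 Agar streak dilution: DMSO stock (100 µg/mL) graded into molten sterile nutrient agar, poured 4–5 mm deep and solidified. Plates carry serial dilutions spanning 3.12–100 µg/mL. Applied ~10⁵ CFU/mL suspension, then incubated 24 h at (37 ± 1) °C. MIC read as the lowest inhibitory concentration; each value is the mean of three independent experiments.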

Proteus vulgaris [9] = experiment: Antibacterial activity against Proteus vulgaris after 24 hrs by agar streak dilution method; format: functional; method in brief: as §2
Shigella flexneri [10] = experiment: Antibacterial activity against Shigella flexneri after 24 hrs by agar streak dilution method; format: functional; method in brief: as §2
Aspergillus niger [11] = experiment: Antifungal activity against Aspergillus niger after 48 hrs by agar streak dilution method; format: functional
Method in brief: (§3)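 Fungal MIC by agar streak dilution on Sabouraud dextrose agar, poured 4–5 mm deep. Compound from a DMSO stock (100 μg/mL) was incorporated at serial concentrations of 3.12–100 µg/mL. Plates were inoculated with about 10⁵ CFU/mL of suspension and incubated at (37 ± 1) °C for 48 h. Each value is the mean of three independent experiments.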

Aspergillus fumigatus [12] = experiment: Antifungal activity against Aspergillus fumigatus after 48 hrs by agar streak dilution method; format: functional; method in brief: as §3
Aspergillus clavatus [13] = experiment: Antifungal activity against Aspergillus clavatus after 48 hrs by agar streak dilution method; format: functional; method in brief: as §3
Candida albicans [14] = experiment: Antifungal activity against Candida albicans after 48 hrs by agar streak dilution method; format: functional; method in brief: as §3
Aspergillus niger [15] = experiment: Antifungal activity against Aspergillus niger at 100 ug/disc after 24 hrs by disc diffusion method; format: functional; settings: read-out: DIZ; method in brief: as §1
Aspergillus fumigatus [16] = experiment: Antifungal activity against Aspergillus fumigatus at 100 ug/disc after 24 hrs by disc diffusion method; format: functional; settings: read-out: DIZ; method in brief: as §1
Aspergillus clavatus [17] = experiment: Antifungal activity against Aspergillus clavatus at 100 ug/disc after 24 hrs by disc diffusion method; format: functional; settings: read-out: DIZ; method in brief: as §1
Candida albicans [18] = experiment: Antifungal activity against Candida albicans at 100 ug/disc after 24 hrs by disc diffusion method; format: functional; settings: read-out: DIZ; method in brief: as §1
Staphylococcus aureus [19] = experiment: Antibacterial activity against Staphylococcus aureus at 100 ug/disc after 24 hrs by disc diffusion method; format: functional; settings: read-out: DIZ; method in brief: as §1
Bacillus cereus [20] = experiment: Antibacterial activity against Bacillus cereus at 100 ug/disc after 24 hrs by disc diffusion method; format: functional; settings: read-out: DIZ; method in brief: as §1
Escherichia coli [21] = experiment: Antibacterial activity against Escherichia coli at 100 ug/disc after 24 hrs by disc diffusion method; format: functional; settings: read-out: DIZ; method in brief: as §1
Pseudomonas aeruginosa [22] = experiment: Antibacterial activity against Pseudomonas aeruginosa at 100 ug/disc after 24 hrs by disc diffusion method; format: functional; settings: read-out: DIZ; method in brief: as §1
Klebsiella pneumoniae [23] = experiment: Antibacterial activity against Klebsiella pneumoniae at 100 ug/disc after 24 hrs by disc diffusion method; format: functional; settings: read-out: DIZ; method in brief: as §1
Salmonella typhi [24] = experiment: Antibacterial activity against Salmonella Typhi at 100 ug/disc after 24 hrs by disc diffusion method; format: functional, Salmonella enterica subsp. enterica serovar Typhi; settings: Salmonella enterica, read-out: DIZ
Method in brief: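 Paper disc diffusion on Mueller-Hinton agar poured 5 mm deep; 10⁵ CFU/mL suspension (0.5 McFarland) swabbed over surface. 6.25 mm filter paper discs soaked in compound in DMSO, incubated 24 h at (37 ± 1) °C; inhibition zone diameter in mm. DMSO disc as blank; ciprofloxacin 100 µg/disc as reference. Mean of three independent experiments.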

Structure (SMILES): CCN1CCN(CC2SC(c3ccc(OC)c(OC)c3)N(c3ccc(Nc4nc(Oc5cc(=O)n(C)c6ccccc56)nc(N(C)C)n4)cc3)C2=O)CC1 (configuration not stated)
- zone of inhibition at 100 µg/disc (Proteus vulgaris [1]): 23 mm
- zone of inhibition at 100 µg/disc (Shigella flexneri [2]): 22 mm
- MIC (Staphylococcus aureus [3]): 25 µg/mL (≈ 33.2 µM)
- MIC (Bacillus cereus [4]): 12.5 µg/mL (≈ 16.6 µM)
- MIC (Escherichia coli [5]): 25 µg/mL (≈ 33.2 µM)
- MIC (Pseudomonas aeruginosa [6]): 12.5 µg/mL (≈ 16.6 µM)
- MIC (Klebsiella pneumoniae [7]): 50 µg/mL (≈ 66.5 µM)
- MIC (Salmonella typhi [8]): 25 µg/mL (≈ 33.2 µM)
- MIC (Proteus vulgaris [9]): 50 µg/mL (≈ 66.5 µM)
- MIC (Shigella flexneri [10]): 50 µg/mL (≈ 66.5 µM)
- MIC (Aspergillus niger [11]): 100 µg/mL (≈ 133 µM)
- MIC (Aspergillus fumigatus [12]): 25 µg/mL (≈ 33.2 µM)
- MIC (Aspergillus clavatus [13]): 50 µg/mL (≈ 66.5 µM)
- MIC (Candida albicans [14]): 50 µg/mL (≈ 66.5 µM)
- zone of inhibition at 100 µg/disc (Aspergillus niger [15]): 21 mm
- zone of inhibition at 100 µg/disc (Aspergillus fumigatus [16]): 26 mm
- zone of inhibition at 100 µg/disc (Aspergillus clavatus [17]): 24 mm
- zone of inhibition at 100 µg/disc (Candida albicans [18]): 23 mm
- zone of inhibition at 100 µg/disc (Staphylococcus aureus [19]): 23 mm
- zone of inhibition at 100 µg/disc (Bacillus cereus [20]): 24 mm
- zone of inhibition at 100 µg/disc (Escherichia coli [21]): 24 mm
- zone of inhibition at 100 µg/disc (Pseudomonas aeruginosa [22]): 24 mm
- zone of inhibition at 100 µg/disc (Klebsiella pneumoniae [23]): 23 mm
- zone of inhibition at 100 µg/disc (Salmonella typhi [24]): 25 mm

Structure (SMILES): CCN1CCN(CC2SC(c3ccc(O)cc3O)N(c3ccc(Nc4nc(Oc5cc(=O)n(C)c6ccccc56)nc(N(C)C)n4)cc3)C2=O)CC1 (configuration not stated)
- zone of inhibition at 100 µg/disc (Proteus vulgaris [1]): 14 mm
- zone of inhibition at 100 µg/disc (Shigella flexneri [2]): 16 mm
- MIC (Staphylococcus aureus [3]): 100 µg/mL (≈ 138 µM)
- MIC (Bacillus cereus [4]): 100 µg/mL (≈ 138 µM)
- MIC (Escherichia coli [5]): 100 µg/mL (≈ 138 µM)
- MIC (Pseudomonas aeruginosa [6]): 100 µg/mL (≈ 138 µM)
- MIC (Klebsiella pneumoniae [7]): 100 µg/mL (≈ 138 µM)
- MIC (Salmonella typhi [8]): 100 µg/mL (≈ 138 µM)
- MIC (Proteus vulgaris [9]): 100 µg/mL (≈ 138 µM)
- MIC (Shigella flexneri [10]): 100 µg/mL (≈ 138 µM)
- MIC (Aspergillus niger [11]): 100 µg/mL (≈ 138 µM)
- MIC (Aspergillus fumigatus [12]): 100 µg/mL (≈ 138 µM)
- MIC (Aspergillus clavatus [13]): 100 µg/mL (≈ 138 µM)
- MIC (Candida albicans [14]): 100 µg/mL (≈ 138 µM)
- zone of inhibition at 100 µg/disc (Aspergillus niger [15]): 11 mm
- zone of inhibition at 100 µg/disc (Aspergillus fumigatus [16]): 15 mm
- zone of inhibition at 100 µg/disc (Aspergillus clavatus [17]): 17 mm
- zone of inhibition at 100 µg/disc (Candida albicans [18]): < 10 mm
- zone of inhibition at 100 µg/disc (Staphylococcus aureus [19]): 15 mm
- zone of inhibition at 100 µg/disc (Bacillus cereus [20]): 17 mm
- zone of inhibition at 100 µg/disc (Escherichia coli [21]): 15 mm
- zone of inhibition at 100 µg/disc (Pseudomonas aeruginosa [22]): 17 mm
- zone of inhibition at 100 µg/disc (Klebsiella pneumoniae [23]): 16 mm
- zone of inhibition at 100 µg/disc (Salmonella typhi [24]): 14 mm

Structure (SMILES): CCN1CCN(CC2SC(c3cccc(O)c3O)N(c3ccc(Nc4nc(Oc5cc(=O)n(C)c6ccccc56)nc(N(C)C)n4)cc3)C2=O)CC1 (configuration not stated)
- zone of inhibition at 100 µg/disc (Proteus vulgaris [1]): 13 mm
- zone of inhibition at 100 µg/disc (Shigella flexneri [2]): < 10 mm
- MIC (Staphylococcus aureus [3]): 100 µg/mL (≈ 138 µM)
- MIC (Bacillus cereus [4]): 100 µg/mL (≈ 138 µM)
- MIC (Escherichia coli [5]): 100 µg/mL (≈ 138 µM)
- MIC (Pseudomonas aeruginosa [6]): 100 µg/mL (≈ 138 µM)
- MIC (Klebsiella pneumoniae [7]): 100 µg/mL (≈ 138 µM)
- MIC (Salmonella typhi [8]): 100 µg/mL (≈ 138 µM)
- MIC (Proteus vulgaris [9]): 100 µg/mL (≈ 138 µM)
- MIC (Shigella flexneri [10]): 100 µg/mL (≈ 138 µM)
- MIC (Aspergillus niger [11]): 100 µg/mL (≈ 138 µM)
- MIC (Aspergillus fumigatus [12]): 100 µg/mL (≈ 138 µM)
- MIC (Aspergillus clavatus [13]): 100 µg/mL (≈ 138 µM)
- MIC (Candida albicans [14]): 100 µg/mL (≈ 138 µM)
- zone of inhibition at 100 µg/disc (Aspergillus niger [15]): < 10 mm
- zone of inhibition at 100 µg/disc (Aspergillus fumigatus [16]): 13 mm
- zone of inhibition at 100 µg/disc (Aspergillus clavatus [17]): 12 mm
- zone of inhibition at 100 µg/disc (Candida albicans [18]): < 10 mm
- zone of inhibition at 100 µg/disc (Staphylococcus aureus [19]): < 10 mm
- zone of inhibition at 100 µg/disc (Bacillus cereus [20]): 12 mm
- zone of inhibition at 100 µg/disc (Escherichia coli [21]): < 10 mm
- zone of inhibition at 100 µg/disc (Pseudomonas aeruginosa [22]): 11 mm
- zone of inhibition at 100 µg/disc (Klebsiella pneumoniae [23]): 16 mm
- zone of inhibition at 100 µg/disc (Salmonella typhi [24]): 14 mm
